Assay [1] deals with T1, Estrogen receptor (Mus musculus) (UniProt O08537+P19785). The assay can be described thus: Percent inhibition of estrone-stimulated uterotrophic effect in mice at 10 ug dose. The format is functional. Summed up: (§1)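 Antiuterotrophic test in immature female NMRI mice (20 days old). Estrone 0.4 μg was co-injected with the compound in olive oil, sc daily for three days. Uterine dry weight per body weight was read 24 h after the last dose. Inhibition (%) = 100 − [(W_S,T − W_V)/(W_S − W_V) × 100], where W_V is the vehicle control.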
T1 sequence (O08537 whole entry, looked up): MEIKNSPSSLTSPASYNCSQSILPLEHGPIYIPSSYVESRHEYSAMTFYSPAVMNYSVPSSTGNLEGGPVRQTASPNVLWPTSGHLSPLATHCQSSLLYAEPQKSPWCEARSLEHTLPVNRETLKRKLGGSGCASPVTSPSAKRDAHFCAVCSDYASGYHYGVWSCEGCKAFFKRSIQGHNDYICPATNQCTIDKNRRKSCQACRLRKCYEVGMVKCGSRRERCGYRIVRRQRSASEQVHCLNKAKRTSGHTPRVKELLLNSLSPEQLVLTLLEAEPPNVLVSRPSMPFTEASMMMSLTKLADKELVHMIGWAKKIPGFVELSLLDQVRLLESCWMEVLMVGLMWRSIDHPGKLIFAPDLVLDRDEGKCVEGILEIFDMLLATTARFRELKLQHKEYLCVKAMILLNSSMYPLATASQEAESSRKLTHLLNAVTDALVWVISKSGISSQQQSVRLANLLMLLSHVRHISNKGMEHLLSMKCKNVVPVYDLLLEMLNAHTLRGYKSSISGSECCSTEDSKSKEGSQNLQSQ
T1 sequence (P19785 whole entry, looked up): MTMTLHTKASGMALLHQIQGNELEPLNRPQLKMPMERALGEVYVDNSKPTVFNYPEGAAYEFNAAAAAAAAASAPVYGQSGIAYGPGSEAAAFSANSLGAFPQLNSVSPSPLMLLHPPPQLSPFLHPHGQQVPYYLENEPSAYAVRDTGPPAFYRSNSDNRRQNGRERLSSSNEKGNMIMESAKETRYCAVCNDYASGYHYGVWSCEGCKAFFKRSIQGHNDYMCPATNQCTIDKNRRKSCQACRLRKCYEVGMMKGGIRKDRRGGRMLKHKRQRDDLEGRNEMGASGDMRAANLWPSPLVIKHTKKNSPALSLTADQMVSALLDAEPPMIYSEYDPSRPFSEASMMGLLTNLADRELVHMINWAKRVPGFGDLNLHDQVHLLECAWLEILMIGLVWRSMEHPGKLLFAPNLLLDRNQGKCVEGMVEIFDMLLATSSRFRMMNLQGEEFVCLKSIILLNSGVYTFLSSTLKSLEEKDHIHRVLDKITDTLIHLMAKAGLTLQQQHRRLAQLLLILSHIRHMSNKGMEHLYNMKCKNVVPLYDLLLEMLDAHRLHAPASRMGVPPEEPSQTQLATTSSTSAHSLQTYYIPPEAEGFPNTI

Assay [2] deals with MCF7. The assay is described as follows: Inhibition of hormone-sensitive MCF-7 mammary tumor cell proliferation at 1*10e-6 M. The format is functional, Homo sapiens. Summed up: (§2)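 MCF-7 cells were grown in modified improved MEM with 10% newborn calf serum at 37 °C and 5% CO2, plated in 96-well plates for 3 d, then given drug medium (controls 0.1% DMF). After 3 days, cells were glutaraldehyde-fixed and crystal violet-stained; T/C = test/control optical density, corrected for initial density (vinblastine 10^-7 M). 16 replicates ± SD.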

The target in assay [3] is T1, Estrogen receptor (Mus musculus). The assay can be described thus: Anti-uterotrophic effect in mice as uterine weight(mg) relative to body weight(g) at 2 ug dose. Format: functional. The essentials:
(§3)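 Immature female NMRI mice, 20 days old, groups of six to ten; compound plus standard estrone 0.4 μg in olive oil (100 μL/animal) given sc on three consecutive days. Killed 24 h after last injection; uteri fixed in Bouin solution 2 h, dried at 100 °C for 18 h, weighed. Relative weight = uterine dry weight (mg)/body weight (g) × 100; mean of 6 animals ± SD.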

Assay [4] relates to MDA-MB-231. The assay can be described thus: Inhibition of hormone-independent MDA-MB 231 mammary tumor cell proliferation at 1*10e-5 M. Format: functional, Homo sapiens. The essentials: (§4)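 MDA-MB 231 cells were grown in McCoy 5a medium with 10% NCS and were pre-grown 3 d in microplates before drug medium was added (controls 0.1% DMF). After 2 days of incubation, wells were fixed with 1% glutaraldehyde, stained with 0.02% crystal violet, and read by optical density. T/C (%) was corrected for initial density (vinblastine 10^-7 M). 16 replicates ± SD.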

For assay [5], the target named is T1, Estrogen receptor (Mus musculus). The assay is described as follows: Uterotrophic effect in mice as uterine weight(mg) relative to body weight(g) at 2 ug dose. Format: functional, tissue-based. The essentials: (§5)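 Uterotrophic test: 20-day-old immature female NMRI mice, six to ten per group, received compound alone in olive oil (100 μL/animal) sc on three consecutive days; controls received vehicle. After 24 h, uteri were Bouin-fixed 2 h and dried 18 h at 100 °C. Uterine dry weight (mg)/body weight (g) × 100; mean of 6 ± SD.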

Assay [6] shares this target. The assay is described as follows: Anti-uterotrophic effect in mice as uterine weight(mg) relative to body weight(g) at 250 ug dose. The format is functional. The essentials: as §3
For assay [7], the system named is MCF7. The assay can be described thus: Inhibition of hormone-sensitive MCF-7 mammary tumor cell proliferation at 5*10e-6 M. The format is functional, Homo sapiens. The essentials:
as §2

Assay [8] has as its target T1, Estrogen receptor (Mus musculus). The assay can be described thus: Percent inhibition of estrone-stimulated uterotrophic effect in mice at 250 ug dose. Format: functional. The essentials:
as §1

Assay [9] shares this target. The assay is described as follows: Anti-uterotrophic effect in mice as uterine weight(mg) relative to body weight(g) at 50 ug dose. The format is functional. The essentials:
as §3

For assay [10] the target is unchanged. The assay can be described thus: Uterotrophic effect in mice as uterine weight(mg) relative to body weight(g) at 10 ug dose. Format: functional, tissue-based. The essentials: as §5
Assay [11] shares this target. The assay is described as follows: Anti-uterotrophic effect in mice as uterine weight(mg) relative to body weight(g) at 10 ug dose. Format: functional. The essentials: as §3
Assay [12] deals with MDA-MB-231. The assay is described as follows: Inhibition of hormone-independent MDA-MB 231 mammary tumor cell proliferation at 1*10e-6 M. The format is functional, Homo sapiens. The essentials:
as §4

Assay [13] concerns MCF7. The assay is described as follows: Inhibition of hormone-sensitive MCF-7 mammary tumor cell proliferation at 1*10e-5 M. The format is functional, Homo sapiens. Summed up:
as §2

The test system of assay [14] is MCF7. The assay can be described thus: Inhibition of hormone-sensitive MCF-7 mammary tumor cell proliferation at 1*10e-7 M. Format: functional, Homo sapiens. Summed up: as §2
Assay [15] relates to MDA-MB-231. The assay is described as follows: Inhibition of hormone-independent MDA-MB 231 mammary tumor cell proliferation at 5*10e-6 M. Format: functional, Homo sapiens. The essentials: as §4
In assay [16] the target is T1, Estrogen receptor (Mus musculus). The assay is described as follows: Percent inhibition of estrone-stimulated uterotrophic effect in mice at 2 ug dose. The format is functional. The essentials: as §1
Assay [17] deals with MDA-MB-231. The assay can be described thus: Inhibition of hormone-independent MDA-MB 231 mammary tumor cell proliferation at 1*10e-7 M. Format: functional, Homo sapiens. The essentials:
as §4

Assay [18] has as its target Estrogen receptor (Bos taurus) (UniProt Q9XSB5+P49884). The assay can be described thus: Relative binding affinity for calf uterine estrogen receptor compared to 17-beta-estradiol (E2). Format: protein assay. Summed up:
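Competitive binding in calf uterine cytosol (final protein 3 mg/mL) in Tris-EDTA-NaN3 buffer, pH 7.5. 5 nM [3H]17β-estradiol plus competitor at 10^-9 to 10^-5 M, 18 h at 4 °C. Free ligand removed with dextran-coated charcoal (90 min, 4 °C). Nonspecific binding from 4 μM estradiol. RBA = ratio of estradiol to test molar concentrations giving 50% displacement × 100.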

Assay [19] has as its target T1, Estrogen receptor (Mus musculus). The assay can be described thus: Uterotrophic effect in mice as uterine weight(mg) relative to body weight(g) at 250 ug dose. The format is functional, tissue-based. The essentials:
as §5

Assay [20] shares this target. The assay is described as follows: Uterotrophic effect in mice as uterine weight(mg) relative to body weight(g) at 50 ug dose. Format: functional, tissue-based. The essentials: as §5
For assay [21] the target is unchanged. The assay is described as follows: Percent inhibition of estrone-stimulated uterotrophic effect in mice at 50 ug dose. Format: functional. Summed up: as §1

This is an account of results in ChEMBL document CHEMBL1126131, “6-Alkyl-12-formylindolo[2,1-a]isoquinolines. Syntheses, estrogen receptor binding affinities, and stereospecific cytostatic activity” (1992).

The structures appear in SMILES notation. Values joined by “and” are separate entries in the source; they are usually repeats but may differ in a detail not shown here. Equal entries are not always repeated.

Turning to `CCCCC1Cc2cc(OC(C)=O)ccc2-c2c(C=O)c3cc(OC(C)=O)ccc3n21` (stereo not given), the inhibition was 17% in assay [1], 50% in assay [8], 20% in assay [16] and 18% in assay [21]. Further, the T/C is recorded as 12% in [2]; 12% in [4]; 0% in assay [7]; 73% in assay [12]; 0% in [13]; 81% in assay [14]. Also, the T/C in assay [15] came to 12%; in assay [17], 116%. For the same compound, the Relative uterus weight in [3] amounted to 46.7; in assay [5], 20.2; in [6], 34.3; in [9], 47.8; in assay [10], 18.6; in [11], 48.2. Moreover, the Relative uterus weight turned out to be 25.5 in [19] and 9.1 in [20]. The relative binding affinity (RBA) in assay [18] came to 2.1.

For `CCC1Cc2cc(OC(C)=O)ccc2-c2c(C=O)c3ccc(OC(C)=O)cc3n21` (stereo not given), the inhibition in assay [1] came out at 14%; in assay [8] it was 38%; in assay [16] it was 17%; in assay [21] it was 27%. The T/C is recorded as 83% in assay [2]; 10% in assay [4]; 2% in assay [7]; 92% in assay [12]; 0% in assay [13]; 89% in [14]. The values for the T/C in assay [15] and in [17] were 34% and 101%, respectively. The Relative uterus weight in [3] was determined as 47.9; in assay [5], 15.9; in assay [6], 40.2; in assay [9], 44.2; in assay [10], 17.7; in assay [11], 49. Also, the Relative uterus weight in assay [19] was determined as 22.8; in [20], 18.2. The same compound came in with a relative binding affinity (RBA) in assay [18] of 1.3.

As for `CCCC1Cc2cc(OC(C)=O)ccc2-c2c(C=O)c3cc(OC(C)=O)ccc3n21` (stereo not given), the inhibition amounted to 20% in [1], 28% in [8], 27% in assay [16] and 26% in assay [21]. Also, the T/C in [2] stood at 86%; in assay [4] it was 9%; in [7], 9%; in [12], 106%; in assay [13], 0%; in assay [14] it was 99%. Besides, the values for the T/C in assay [15] and in assay [17] were 43% and 109%, respectively. In addition, the Relative uterus weight in assay [3] was determined as 38.8; in assay [5], 16.9; in assay [6], 38.5; in assay [9], 39.2; in assay [10], 21.1; in assay [11] it was 41.1. The Relative uterus weight in [19] was 32.9; in [20] it was 24.9. Further, the relative binding affinity (RBA) in assay [18] was determined as 2.6.

For `CC(=O)Oc1ccc2c(c1)CC(C)n1c-2c(C=O)c2ccc(OC(C)=O)cc21` (stereo not given), the inhibition was found to be 14% in assay [1], 38% in assay [8], 20% in assay [16] and 30% in assay [21]. In addition, the T/C in assay [2] is 106%; in assay [4], 45%; in assay [7], 36%; in assay [12], 112%; in assay [13], 1%; in assay [14], 97%. Also, the T/C was found to be 79% in assay [15] and 109% in [17]. Also, the Relative uterus weight in assay [3] turned out to be 45.3; in [5], 19.6; in [6] it was 39.7; in [9], 42.6; in assay [10], 18.2; in assay [11], 48.5. Besides, the Relative uterus weight was 19.9 in [19] and 18.2 in [20]. Also, the relative binding affinity (RBA) in assay [18] was determined as 1.7.

`CCCCCC1Cc2cc(OC(C)=O)ccc2-c2c(C=O)c3ccc(OC(C)=O)cc3n21` (stereo not given): the inhibition was 25% in [1], 38% in [8], 19% in assay [16] and 52% in assay [21]. For the same compound, the T/C was 90% in [2]; 27% in [4]; 0% in assay [7]; 105% in [12]; 0% in [13]; 101% in [14]. The T/C in assay [15] is 70%; in [17], 118%. The Relative uterus weight in assay [3] turned out to be 49; in assay [5] it was 16.4; in assay [6], 41.2; in assay [9] it was 35.6; in assay [10], 16.6; in assay [11], 46.4. Further, the Relative uterus weight worked out at 19.5 in [19] and 15.8 in assay [20]. The relative binding affinity (RBA) in [18] worked out at 0.6.

With `CC/C(=C(\c1ccccc1)c1ccc(OCCN(C)C)cc1)c1ccccc1` [TAMOXIFEN], the T/C in [2] is listed as 57%; in [7] it was 43%; in assay [13], 18%; in assay [14], 85%.

On to `CCCCCC1Cc2cc(OC(C)=O)ccc2-c2c(C=O)c3cc(OC(C)=O)ccc3n21` (stereo not given), for which the inhibition in assay [1] is 14%; in assay [8] it was 8%; in assay [16], 0%; in [21] it was 24%. Besides, the T/C in assay [2] was determined as 94%; in assay [4] it was 47%; in assay [7], 77%; in [12], 100%; in assay [13], 37%; in assay [14], 102%. Besides, the results for the T/C in assay [15] and in assay [17] were 80% and 105%, respectively. The Relative uterus weight in assay [3] was determined as 57.3; in [5], 17.9; in [6], 53.8; in assay [9] it was 47.1; in [10], 16; in assay [11], 51. In addition, the Relative uterus weight was 22.5 in assay [19] and 20.2 in assay [20]. Further, the relative binding affinity (RBA) in assay [18] amounted to 1.9.

`CCCC1Cc2cc(OC(C)=O)ccc2-c2c(C=O)c3ccc(OC(C)=O)cc3n21` (stereo not given): the inhibition in assay [1] amounted to 41%; in assay [8], 65%; in assay [16], 39%; in assay [21], 35%. The T/C in assay [2] worked out at 1%; in [4], 14%; in assay [7], 0%; in assay [12], 31%; in assay [13], 0%; in assay [14], 71%. Further, the T/C was determined as 15% in [15] and 100% in [17]. Besides, the Relative uterus weight in [3] was 39.4; in [5], 20.4; in [6] it was 29.5; in [9], 40.7; in assay [10], 17.1; in assay [11] it was 38.4 and 16.9. The Relative uterus weight in assay [19] amounted to 17.4. Besides, the relative binding affinity (RBA) in assay [18] came out at 0.5.

The inhibition is the drop in the measured response relative to a control, in per cent. A word on the T/C: it is the ratio of treated to control.
